Where a SMILES comes first, the peptide text is derived from it. Bridges are numbered along the chain shown (N, C = ends). [ ]: non-standard residue; d: D form. S5 = C=CCCC[C@](C)(N)C(=O)O; Nle = CCCC[C@H](N)C(=O)O
Experiments:
[1] = Inhibition of EGFP-fused MERS-CoV spike protein mediated cell-cell fusion between viral protein expressing human 293T cells and human HuH7 target cells after 4 hrs by inverted fluorescence microscopic analysis; set-up: species or system Middle East respiratory syndrome-related coronavirus
How it was run: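 Huh-7 target cells expressing DPP4 were seeded at 5 × 10^4/well and kept at 37 °C for 5 h. Inhibitors were added, then 293T effector cells co-expressing S protein and EGFP (1 × 10^4/well); 293T/EGFP-only cells served as negative control. After 4 h coculture at 37 °C, fused and unfused cells were counted by fluorescence microscopy.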

[2] = Binding affinity to NHR peptide HR1P in pH 7.2 phosphate buffer assessed as thermal unfolding transition at 50 uM after 30 mins by CD spectroscopic method
How it was run: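 Equimolar HR1P/peptide mixtures, 50 µM final in 50 mM PBS pH 7.2, were preincubated at 25 °C for 30 min. Thermal denaturation was followed by CD at 222 nm over a 10–90 °C gradient at 2 °C/min.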

## CSCC[C@H](NC(=O)[C@H](CCC(=O)O)NC(=O)[C@H](Cc1ccc(O)cc1)NC(=O)[C@@H](NC(=O)[C@H](CC(C)C)NC(=O)[C@H](CC(=O)O)NC(=O)[C@H](CC(C)C)NC(C)=O)[C@@H](C)O)C(=O)N[C@@H](CC(C)C)C(=O)N[C@@H](CO)C(=O)N[C@@H](CC(C)C)C(=O)N[C@@H](CCC(N)=O)C(=O)N[C@@H](CCC(N)=O)C(=O)N[C@H](C(=O)N[C@H](C(=O)N[C@@]1(C)CCC/C=C/CCC[C@@](C)(C(=O)N[C@@H](CO)C(=O)N[C@@H](Cc2ccc(O)cc2)C(N)=O)NC(=O)[C@H](CC(N)=O)NC(=O)[C@H](CC(C)C)NC(=O)[C@H](C)NC1=O)C(C)C)C(C)C
[1]
  EC50: 14.1 µM
[2]
  Tm: 56.6 to 66.6 °C

## C=CCCC[C@](C)(NC(=O)[C@H](CC(N)=O)NC(=O)[C@H](CC(C)C)NC(=O)[C@H](C)NC(=O)[C@](C)(CCCC=C)NC(=O)[C@@H](NC(=O)[C@@H](NC(=O)[C@H](CCC(N)=O)NC(=O)[C@H](CCC(N)=O)NC(=O)[C@H](CC(C)C)NC(=O)[C@H](CO)NC(=O)[C@H](CC(C)C)NC(=O)[C@H](CCSC)NC(=O)[C@H](CCC(=O)O)NC(=O)[C@H](Cc1ccc(O)cc1)NC(=O)[C@@H](NC(=O)[C@H](CC(C)C)NC(=O)[C@H](CC(=O)O)NC(=O)[C@H](CC(C)C)NC(C)=O)[C@@H](C)O)C(C)C)C(C)C)C(=O)N[C@@H](CO)C(=O)N[C@@H](Cc1ccc(O)cc1)C(N)=O
[1]
  EC50: 10.9 µM

## C=CCCC[C@](C)(NC(=O)[C@H](CC(C)C)NC(=O)[C@H](CCSC)NC(=O)[C@H](CCC(=O)O)NC(=O)[C@](C)(CCCC=C)NC(=O)[C@@H](NC(=O)[C@H](CC(C)C)NC(=O)[C@H](CC(=O)O)NC(=O)[C@H](CC(C)C)NC(C)=O)[C@@H](C)O)C(=O)N[C@@H](CC(C)C)C(=O)N[C@@H](CCC(N)=O)C(=O)N[C@@H](CCC(N)=O)C(=O)N[C@H](C(=O)N[C@H](C(=O)N[C@@H](CCCCN)C(=O)N[C@@H](C)C(=O)N[C@@H](CC(C)C)C(=O)N[C@@H](CC(N)=O)C(=O)N[C@@H](CCC(=O)O)C(=O)N[C@@H](CO)C(=O)N[C@@H](Cc1ccc(O)cc1)C(N)=O)C(C)C)C(C)C
[1]
  EC50: 8.21 µM

## CSCC[C@@H]1NC(=O)[C@H](CCC(=O)O)NC(=O)[C@@](C)(NC(=O)[C@@H](NC(=O)[C@H](CC(C)C)NC(=O)[C@H](CC(=O)O)NC(=O)[C@H](CC(C)C)NC(C)=O)[C@@H](C)O)CCC/C=C\CCC[C@@](C)(C(=O)N[C@@H](CC(C)C)C(=O)N[C@@H](CCC(N)=O)C(=O)N[C@@H](CCC(N)=O)C(=O)N[C@H](C(=O)N[C@H](C(=O)N[C@@H](CCCCN)C(=O)N[C@@H](C)C(=O)N[C@@H](CC(C)C)C(=O)N[C@@H](CC(N)=O)C(=O)N[C@@H](CCC(=O)O)C(=O)N[C@@H](CO)C(=O)N[C@@H](Cc2ccc(O)cc2)C(N)=O)C(C)C)C(C)C)NC(=O)[C@H](CC(C)C)NC1=O
[1]
  EC50: 7.14 µM
[2]
  Tm: 56.6 to 66.6 °C

## CSCC[C@H](NC(=O)[C@H](CCC(=O)O)NC(=O)[C@H](Cc1ccc(O)cc1)NC(=O)[C@@H](NC(=O)[C@H](CC(C)C)NC(=O)[C@H](CC(=O)O)NC(=O)[C@H](CC(C)C)NC(C)=O)[C@@H](C)O)C(=O)N[C@@H](CC(C)C)C(=O)N[C@@H](CO)C(=O)N[C@@H](CC(C)C)C(=O)N[C@@H](CCC(N)=O)C(=O)N[C@@]1(C)CCC/C=C\CCC[C@@](C)(C(=O)N[C@@H](CC(C)C)C(=O)N[C@@H](CC(N)=O)C(=O)N[C@@H](CCC(=O)O)C(=O)N[C@@H](CO)C(=O)N[C@@H](Cc2ccccc2)C(N)=O)NC(=O)[C@H](CCCCN)NC(=O)[C@H](C(C)C)NC(=O)[C@H](C(C)C)NC1=O (Ac-LDLTYEMLSLQ[S5]VVK[S5]LNESF-NH2; staple (Z) 12-16)
[1]
  EC50: 2.16 µM

## CSCC[C@H](NC(=O)[C@H](CCC(=O)O)NC(=O)[C@H](Cc1ccc(O)cc1)NC(=O)[C@@H](NC(=O)[C@H](CC(C)C)NC(=O)[C@H](CC(=O)O)NC(=O)[C@H](CC(C)C)NC(C)=O)[C@@H](C)O)C(=O)N[C@@]1(C)CCC/C=C\CCC[C@@](C)(C(=O)N[C@H](C(=O)N[C@H](C(=O)N[C@@H](CCCCN)C(=O)N[C@@H](C)C(=O)N[C@@H](CC(C)C)C(=O)N[C@@H](CC(N)=O)C(=O)N[C@@H](CCC(=O)O)C(=O)N[C@@H](CO)C(=O)N[C@@H](Cc2ccc(O)cc2)C(N)=O)C(C)C)C(C)C)NC(=O)[C@H](CCC(N)=O)NC(=O)[C@H](CC(C)C)NC(=O)[C@H](CO)NC1=O (Ac-LDLTYEM[S5]SLQ[S5]VVKALNESY-NH2; staple (Z) 8-12)
[1]
  EC50: 10.7 µM
[2]
  Tm: 56.6 to 66.6 °C

## CCCC[C@H](NC(=O)[C@H](CCC(=O)O)NC(=O)[C@H](Cc1ccc(O)cc1)NC(=O)[C@@H](NC(=O)[C@H](CC(C)C)NC(=O)[C@H](CC(=O)O)NC(=O)[C@H](CC(C)C)NC(C)=O)[C@@H](C)O)C(=O)N[C@@H](CC(C)C)C(=O)N[C@@H](CO)C(=O)N[C@@H](CC(C)C)C(=O)N[C@@H](CCC(N)=O)C(=O)N[C@@]1(C)CCC/C=C\CCC[C@@](C)(C(=O)N[C@@H](CC(C)C)C(=O)N[C@@H](CC(N)=O)C(=O)N[C@@H](CCC(=O)O)C(=O)N[C@@H](CO)C(=O)N[C@@H](Cc2ccccc2)C(N)=O)NC(=O)[C@H](CCCCN)NC(=O)[C@H](C(C)C)NC(=O)[C@H](C(C)C)NC1=O (Ac-LDLTYE[Nle]LSLQ[S5]VVK[S5]LNESF-NH2; staple (Z) 12-16)
[1]
  EC50: 3.89 µM

## CSCC[C@H](NC(=O)[C@H](CCC(=O)O)NC(=O)[C@H](Cc1ccc(O)cc1)NC(=O)[C@@H](NC(=O)[C@H](CC(C)C)NC(=O)[C@H](CC(=O)O)NC(=O)[C@H](CC(C)C)NC(C)=O)[C@@H](C)O)C(=O)N[C@@H](CC(C)C)C(=O)N[C@@H](CO)C(=O)N[C@@H](CC(C)C)C(=O)N[C@@H](CCC(N)=O)C(=O)N[C@@H](CCC(N)=O)C(=O)N[C@H](C(=O)N[C@H](C(=O)N[C@@H](CCCCN)C(=O)N[C@@H](C)C(=O)N[C@@H](CC(C)C)C(=O)N[C@@H](CC(N)=O)C(=O)N[C@@H](CCC(=O)O)C(=O)N[C@@H](CO)C(=O)N[C@@H](Cc1ccc(O)cc1)C(N)=O)C(C)C)C(C)C
[1]
  EC50: > 50 µM

## C=CCCC[C@](C)(NC(=O)[C@H](Cc1ccc(O)cc1)NC(=O)[C@@H](NC(=O)[C@H](CC(C)C)NC(=O)[C@](C)(CCCC=C)NC(=O)[C@H](CC(C)C)NC(C)=O)[C@@H](C)O)C(=O)N[C@@H](CCSC)C(=O)N[C@@H](CC(C)C)C(=O)N[C@@H](CO)C(=O)N[C@@H](CC(C)C)C(=O)N[C@@H](CCC(N)=O)C(=O)N[C@@H](CCC(N)=O)C(=O)N[C@H](C(=O)N[C@H](C(=O)N[C@@H](CCCCN)C(=O)N[C@@H](C)C(=O)N[C@@H](CC(C)C)C(=O)N[C@@H](CC(N)=O)C(=O)N[C@@H](CCC(=O)O)C(=O)N[C@@H](CO)C(=O)N[C@@H](Cc1ccc(O)cc1)C(N)=O)C(C)C)C(C)C
[1]
  EC50: 10.9 µM

Source: ChEMBL document CHEMBL4118106 (J Med Chem, 2018)
